In ChEMBL document CHEMBL5724801, “EUbOPEN Chemogenomics Library - Multiplex” (2024):
Several values for one entry are separate records, joined by “and”; a condition that tells them apart may be missing. Equal entries are not always repeated.

Test system: HEK-293T
Assay: Multiplex assay against HEK293T
Format: toxicity, cell-based
Conditions: human
In short: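 Values for tubulin, mitochondrial-mass and membrane-permeability phenotypes are per cents of cells with healthy nuclei. These cells were identified by CellPathfinder machine-learning gating of live cells that had been stained at seeding with Hoechst33342, BioTracker Green Microtubule Cytoskeleton Dye, MitoTracker Red and Annexin V Alexa Fluor 680 and imaged on a CQ1 microscope at 37°C and 5% CO2 after compound addition. The gating first set Hoechst high-intensity objects apart from normal cells, then split normal cells into healthy, pyknosed or fragmented nuclei, and pyknosed cells into mitotic or apoptotic.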

[1] = 12 h, 1 µM, compound concentration 1 uM
[2] = 12 h, 10 µM, compound concentration 10 uM
[3] = 24 h, 1 µM, compound concentration 1 uM
[4] = 24 h, 10 µM, compound concentration 10 uM
[5] = 48 h, 1 µM, compound concentration 1 uM
[6] = 48 h, 10 µM, compound concentration 10 uM

Cc1sc2c(c1C)C(c1ccc(Cl)cc1)=N[C@@H](CC(=O)NCCCCCCCCNC(=O)COc1cccc3c1C(=O)N(C1CCC(=O)NC1=O)C3=O)c1nnc(C)n1-2 (some centres not stated)
Population Apoptotic (%) [1]: 66% and 62% | Population Fragmented Nuclei (%) [1]: 5% and 6% | Population Healthy Nuclei (%) [1]: 55% and 69% | Population Membrane Permeable-Phenotype (%) [1]: 0% | Population Mitochondria Different-Phenotype (%) [1]: 73% and 91% | Population Mitotic Cells (%) [1]: 33% and 37% | Population Normal (%) [1]: 90% and 69% | Population Pyknosed Nuclei (%) [1]: 39% and 24% | Population Tubulin-Different-Phenotype (%) [1]: 49% and 59% | Total Cell Count [1]: 175 and 205 | Population Apoptotic (%) [2]: 60% and 53% | Population Fragmented Nuclei (%) [2]: 9% and 8% | Population Healthy Nuclei (%) [2]: 67% and 66% | Population Hoechst High Intensity Objects (%) [2]: 14% and 37% | Population Membrane Permeable-Phenotype (%) [2]: 0% | Population Mitochondria Different-Phenotype (%) [2]: 75% and 87% | Population Mitotic Cells (%) [2]: 39% and 46% | Population Normal (%) [2]: 85% and 62% | Population Pyknosed Nuclei (%) [2]: 23% and 24% | Population Tubulin-Different-Phenotype (%) [2]: 23% and 39% | Total Cell Count [2]: 363 and 315 | Population Apoptotic (%) [3]: 51% and 67% | Population Fragmented Nuclei (%) [3]: 7% and 6% | Population Healthy Nuclei (%) [3]: 61% and 70% | Population Membrane Permeable-Phenotype (%) [3]: 0% | Population Mitochondria Different-Phenotype (%) [3]: 58% and 83% | Population Mitotic Cells (%) [3]: 48% and 32% | Population Normal (%) [3]: 93% and 69% | Population Pyknosed Nuclei (%) [3]: 31% and 23% | Population Tubulin-Different-Phenotype (%) [3]: 22% and 31% | Total Cell Count [3]: 261 and 231 | Population Apoptotic (%) [4]: 52% and 57% | Population Fragmented Nuclei (%) [4]: 11% and 9% | Population Healthy Nuclei (%) [4]: 64% and 60% | Population Membrane Permeable-Phenotype (%) [4]: 0% | Population Mitochondria Different-Phenotype (%) [4]: 64% and 86% | Population Mitotic Cells (%) [4]: 47% and 42% | Population Normal (%) [4]: 87% and 60% | Population Pyknosed Nuclei (%) [4]: 24% and 30% | Population Tubulin-Different-Phenotype (%) [4]: 19% | Total Cell Count [4]: 397 and 346 | Population Apoptotic (%) [5]: 55% and 67% | Population Fragmented Nuclei (%) [5]: 7% and 9% | Population Healthy Nuclei (%) [5]: 58% and 65% | Population Membrane Permeable-Phenotype (%) [5]: 0% | Population Mitochondria Different-Phenotype (%) [5]: 56% and 78% | Population Mitotic Cells (%) [5]: 44% and 32% | Population Normal (%) [5]: 97% and 84% | Population Pyknosed Nuclei (%) [5]: 33% and 25% | Population Tubulin-Different-Phenotype (%) [5]: 30% and 42% | Total Cell Count [5]: 284 and 289 | Population Apoptotic (%) [6]: 48% and 65% | Population Fragmented Nuclei (%) [6]: 9% and 15% | Population Healthy Nuclei (%) [6]: 55% and 52% | Population Hoechst High Intensity Objects (%) [6]: 14% and 31% | Population Membrane Permeable-Phenotype (%) [6]: 0% | Population Mitochondria Different-Phenotype (%) [6]: 51% and 76% | Population Mitotic Cells (%) [6]: 51% and 34% | Population Normal (%) [6]: 85% and 69% | Population Pyknosed Nuclei (%) [6]: 35% and 31% | Population Tubulin-Different-Phenotype (%) [6]: 17% and 31% | Total Cell Count [6]: 403 and 300

CN1CCN(c2ccc(Nc3c4ccccc4nc4ccccc34)cc2)CC1.Cl.Cl.O
Population Apoptotic (%) [1]: 42% and 55% | Population Fragmented Nuclei (%) [1]: 7% and 4% | Population Healthy Nuclei (%) [1]: 81% and 90% | Population Hoechst High Intensity Objects (%) [1]: 3% and 1% | Population Membrane Permeable-Phenotype (%) [1]: 0% | Population Mitochondria Different-Phenotype (%) [1]: 50% and 59% | Population Mitotic Cells (%) [1]: 57% and 45% | Population Normal (%) [1]: 96% and 98% | Population Pyknosed Nuclei (%) [1]: 11% and 5% | Population Tubulin-Different-Phenotype (%) [1]: 28% and 20% | Total Cell Count [1]: 411 and 364 | Population Apoptotic (%) [2]: 100% | Population Fragmented Nuclei (%) [2]: 24% and 40% | Population Healthy Nuclei (%) [2]: 74% and 58% | Population Hoechst High Intensity Objects (%) [2]: 1% and 0% | Population Membrane Permeable-Phenotype (%) [2]: 0% | Population Mitochondria Different-Phenotype (%) [2]: 99% and 100% | Population Mitotic Cells (%) [2]: 0% | Population Normal (%) [2]: 98% and 99% | Population Pyknosed Nuclei (%) [2]: 1% | Population Tubulin-Different-Phenotype (%) [2]: 97% and 92% | Total Cell Count [2]: 234 and 194 | Population Apoptotic (%) [3]: 42% and 46% | Population Fragmented Nuclei (%) [3]: 9% | Population Healthy Nuclei (%) [3]: 84% and 86% | Population Hoechst High Intensity Objects (%) [3]: 2% and 0% | Population Membrane Permeable-Phenotype (%) [3]: 0% | Population Mitochondria Different-Phenotype (%) [3]: 40% and 44% | Population Mitotic Cells (%) [3]: 57% and 53% | Population Normal (%) [3]: 97% and 99% | Population Pyknosed Nuclei (%) [3]: 5% and 4% | Population Tubulin-Different-Phenotype (%) [3]: 14% and 12% | Total Cell Count [3]: 455 and 362 | Population Apoptotic (%) [4]: 100% | Population Fragmented Nuclei (%) [4]: 28% and 45% | Population Healthy Nuclei (%) [4]: 69% and 53% | Population Hoechst High Intensity Objects (%) [4]: 2% and 0% | Population Membrane Permeable-Phenotype (%) [4]: 0% | Population Mitochondria Different-Phenotype (%) [4]: 100% | Population Mitotic Cells (%) [4]: 0% | Population Normal (%) [4]: 97% and 99% | Population Pyknosed Nuclei (%) [4]: 2% and 0% | Population Tubulin-Different-Phenotype (%) [4]: 92% and 91% | Total Cell Count [4]: 247 and 206 | Population Apoptotic (%) [5]: 45% and 60% | Population Fragmented Nuclei (%) [5]: 11% and 10% | Population Healthy Nuclei (%) [5]: 82% and 85% | Population Hoechst High Intensity Objects (%) [5]: 3% and 1% | Population Membrane Permeable-Phenotype (%) [5]: 0% | Population Mitochondria Different-Phenotype (%) [5]: 30% and 36% | Population Mitotic Cells (%) [5]: 54% and 40% | Population Normal (%) [5]: 96% and 98% | Population Pyknosed Nuclei (%) [5]: 6% and 3% | Population Tubulin-Different-Phenotype (%) [5]: 16% and 12% | Total Cell Count [5]: 581 and 411 | Population Apoptotic (%) [6]: 100% and 66% | Population Fragmented Nuclei (%) [6]: 34% and 52% | Population Healthy Nuclei (%) [6]: 56% and 46% | Population Hoechst High Intensity Objects (%) [6]: 11% and 5% | Population Membrane Permeable-Phenotype (%) [6]: 0% | Population Mitochondria Different-Phenotype (%) [6]: 100% and 99% | Population Normal (%) [6]: 88% and 94% | Population Pyknosed Nuclei (%) [6]: 9% and 1% | Population Tubulin-Different-Phenotype (%) [6]: 88% and 89% | Total Cell Count [6]: 318 and 272
